Values after ≈ are worked out from the molar mass of the structure shown.
Experiments:
Type in all cases: functional
Nakaseomyces glabratus [1] = experiment: Antifungal activity against Candida glabrata isolate 2 assessed as maximum log cell kill at 4 times MIC after 24 to 48 hrs by time-kill method
Candida albicans [2] = experiment: Antifungal activity against Candida albicans ATCC 90029 assessed as maximum log cell kill at 16 times MIC after 24 hrs by time-kill method
Candida parapsilosis [3] = experiment: Antifungal activity against Candida parapsilosis isolate 2 assessed as maximum log cell kill at 4 times MIC after >48 hrs by time-kill method
In short: (§1)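 Bloodstream isolate colonies from 48-h Sabouraud dextrose agar cultures were suspended in sterile water. […] Samples taken 0–72 h were plated for CFU. Value is the maximum log difference from drug-free control per time window. Run in duplicate.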

Candida parapsilosis [4] = experiment: Antifungal activity against Candida parapsilosis isolate 2 assessed as maximum log cell kill at 16 times MIC after 24 to 48 hrs by time-kill method
Nakaseomyces glabratus [5] = experiment: Antifungal activity against Candida glabrata isolate 1 assessed as maximum log cell kill at MIC after 24 to 48 hrs by time-kill method
Nakaseomyces glabratus [6] = experiment: Antifungal activity against Candida glabrata isolate 1 assessed as maximum log cell kill at MIC after >48 hrs by time-kill method
Nakaseomyces glabratus [7] = experiment: Antifungal activity against Candida glabrata isolate 2 assessed as maximum log cell kill at MIC after 24 hrs by time-kill method
Candida parapsilosis [8] = experiment: Antifungal activity against Candida parapsilosis isolate 2 by Etest; settings: Lodderomyces parapsilosis
Nakaseomyces glabratus [9] = experiment: Antifungal activity against Candida glabrata isolate 1 assessed as maximum log cell kill at 4 times MIC after 24 to 48 hrs by time-kill method
Nakaseomyces glabratus [10] = experiment: Antifungal activity against Candida glabrata isolate 2 assessed as maximum log cell kill at 4 times MIC after >48 hrs by time-kill method
Candida parapsilosis [11] = experiment: Antifungal activity against Candida parapsilosis isolate 2 assessed as maximum log cell kill at 16 times MIC after >48 hrs by time-kill method
Candida parapsilosis [12] = experiment: Antifungal activity against Candida parapsilosis isolate 1 assessed as maximum log cell kill at 16 times MIC after 24 to 48 hrs by time-kill method
Candida parapsilosis [13] = experiment: Antifungal activity against Candida parapsilosis isolate 1 assessed as maximum log cell kill at MIC after >48 hrs by time-kill method
Nakaseomyces glabratus [14] = experiment: Antifungal activity against Candida glabrata isolate 1 by Etest
In short: (§2)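 MIC by Etest, checked against the CLSI (NCCLS M27-A2) broth microdilution method. Both methods agreed within twofold.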

Candida parapsilosis [15] = experiment: Antifungal activity against Candida parapsilosis isolate 1 assessed as maximum log cell kill at MIC after 24 hrs by time-kill method
Nakaseomyces glabratus [16] = experiment: Antifungal activity against Candida glabrata isolate 2 assessed as maximum log cell kill at 16 times MIC after 24 to 48 hrs by time-kill method
Candida albicans [17] = experiment: Antifungal activity against Candida albicans ATCC 90029 assessed as maximum log cell kill at MIC after 24 hrs by time-kill method
Candida parapsilosis [18] = experiment: Antifungal activity against Candida parapsilosis isolate 1 assessed as maximum log cell kill at 16 times MIC after >48 hrs by time-kill method
Candida albicans [19] = experiment: Antifungal activity against Candida albicans SC5314 assessed as maximum log cell kill at 4 times MIC after 24 to 48 hrs by time-kill method
Candida parapsilosis [20] = experiment: Antifungal activity against Candida parapsilosis isolate 2 assessed as maximum log cell kill at MIC after >48 hrs by time-kill method; in short: as §1
Candida albicans [21] = experiment: Antifungal activity against Candida albicans SC5314 assessed as maximum log cell kill at 16 times MIC after 24 to 48 hrs by time-kill method
Nakaseomyces glabratus [22] = experiment: Antifungal activity against Candida glabrata isolate 2 assessed as maximum log cell kill at MIC after 24 to 48 hrs by time-kill method
Nakaseomyces glabratus [23] = experiment: Antifungal activity against Candida glabrata isolate 2 assessed as maximum log cell kill at 16 times MIC after >48 hrs by time-kill method
Candida parapsilosis [24] = experiment: Antifungal activity against Candida parapsilosis isolate 1 assessed as maximum log cell kill at 16 times MIC after 24 hrs by time-kill method
Nakaseomyces glabratus [25] = experiment: Antifungal activity against Candida glabrata isolate 1 assessed as maximum log cell kill at 4 times MIC after 24 hrs by time-kill method
Nakaseomyces glabratus [26] = experiment: Antifungal activity against Candida glabrata isolate 1 assessed as maximum log cell kill at MIC after 24 hrs by time-kill method
Candida parapsilosis [27] = experiment: Antifungal activity against Candida parapsilosis isolate 2 assessed as maximum log cell kill at 4 times MIC after 24 hrs by time-kill method; in short: as §1
Candida parapsilosis [28] = experiment: Antifungal activity against Candida parapsilosis isolate 2 assessed as maximum log cell kill at MIC after 24 hrs by time-kill method; in short: as §1
Candida parapsilosis [29] = experiment: Antifungal activity against Candida parapsilosis isolate 2 assessed as maximum log cell kill at 4 times MIC after 24 to 48 hrs by time-kill method; in short: as §1
Candida parapsilosis [30] = experiment: Antifungal activity against Candida parapsilosis isolate 1 assessed as maximum log cell kill at MIC after 24 to 48 hrs by time-kill method
Candida albicans [31] = experiment: Antifungal activity against Candida albicans ATCC 90029 assessed as maximum log cell kill at 4 times MIC after 24 to 48 hrs by time-kill method
Nakaseomyces glabratus [32] = experiment: Antifungal activity against Candida glabrata isolate 1 assessed as maximum log cell kill at 16 times MIC after 24 to 48 hrs by time-kill method
Nakaseomyces glabratus [33] = experiment: Antifungal activity against Candida glabrata isolate 2 assessed as maximum log cell kill at MIC after >48 hrs by time-kill method
Candida parapsilosis [34] = experiment: Antifungal activity against Candida parapsilosis isolate 2 assessed as maximum log cell kill at 16 times MIC after 24 hrs by time-kill method
Candida albicans [35] = experiment: Antifungal activity against Candida albicans SC5314 by Etest; in short: as §2
Candida albicans [36] = experiment: Antifungal activity against Candida albicans SC5314 assessed as maximum log cell kill at 16 times MIC after 24 hrs by time-kill method
Candida albicans [37] = experiment: Antifungal activity against Candida albicans SC5314 assessed as maximum log cell kill at MIC after 24 to 48 hrs by time-kill method
Candida parapsilosis [38] = experiment: Antifungal activity against Candida parapsilosis isolate 1 assessed as maximum log cell kill at 4 times MIC after 24 hrs by time-kill method
Candida albicans [39] = experiment: Antifungal activity against Candida albicans SC5314 assessed as maximum log cell kill at MIC after 24 hrs by time-kill method
Candida albicans [40] = experiment: Antifungal activity against Candida albicans ATCC 90029 assessed as maximum log cell kill at 4 times MIC after >48 hrs by time-kill method
Candida albicans [41] = experiment: Antifungal activity against Candida albicans ATCC 90029 assessed as maximum log cell kill at 16 times MIC after 24 to 48 hrs by time-kill method
Candida albicans [42] = experiment: Antifungal activity against Candida albicans SC5314 assessed as maximum log cell kill at 4 times MIC after 24 hrs by time-kill method
Candida parapsilosis [43] = experiment: Antifungal activity against Candida parapsilosis isolate 1 assessed as maximum log cell kill at 4 times MIC after >48 hrs by time-kill method
Candida parapsilosis [44] = experiment: Antifungal activity against Candida parapsilosis isolate 1 assessed as maximum log cell kill at 4 times MIC after 24 to 48 hrs by time-kill method
Nakaseomyces glabratus [45] = experiment: Antifungal activity against Candida glabrata isolate 2 by Etest; in short: as §2
Candida albicans [46] = experiment: Antifungal activity against Candida albicans ATCC 90029 by Etest; in short: as §2
Candida albicans [47] = experiment: Antifungal activity against Candida albicans ATCC 90029 assessed as maximum log cell kill at MIC after >48 hrs by time-kill method
Nakaseomyces glabratus [48] = experiment: Antifungal activity against Candida glabrata isolate 1 assessed as maximum log cell kill at 4 times MIC after >48 hrs by time-kill method
Nakaseomyces glabratus [49] = experiment: Antifungal activity against Candida glabrata isolate 1 assessed as maximum log cell kill at 16 times MIC after 24 hrs by time-kill method
Candida parapsilosis [50] = experiment: Antifungal activity against Candida parapsilosis isolate 2 assessed as maximum log cell kill at MIC after 24 to 48 hrs by time-kill method; in short: as §1
Candida albicans [51] = experiment: Antifungal activity against Candida albicans ATCC 90029 assessed as maximum log cell kill at 16 times MIC after >48 hrs by time-kill method
Candida albicans [52] = experiment: Antifungal activity against Candida albicans ATCC 90029 assessed as maximum log cell kill at MIC after 24 to 48 hrs by time-kill method
Nakaseomyces glabratus [53] = experiment: Antifungal activity against Candida glabrata isolate 2 assessed as maximum log cell kill at 4 times MIC after 24 hrs by time-kill method
Candida albicans [54] = experiment: Antifungal activity against Candida albicans ATCC 90029 assessed as maximum log cell kill at 4 times MIC after 24 hrs by time-kill method
Nakaseomyces glabratus [55] = experiment: Antifungal activity against Candida glabrata isolate 1 assessed as maximum log cell kill at 16 times MIC after >48 hrs by time-kill method
Nakaseomyces glabratus [56] = experiment: Antifungal activity against Candida glabrata isolate 2 assessed as maximum log cell kill at 16 times MIC after 24 hrs by time-kill method
Candida parapsilosis [57] = experiment: Antifungal activity against Candida parapsilosis isolate 1 by Etest; settings: Lodderomyces parapsilosis; in short: as §2

SMILES: C[C@@H](c1ncncc1F)[C@](O)(Cn1cncn1)c1ccc(F)cc1F [VORICONAZOLE]
- LCK (Nakaseomyces glabratus [1]): -2.39
- LCK (Candida albicans [2]): -1.34
- LCK (Candida parapsilosis [3]): -1.12
- LCK (Candida parapsilosis [4]): -3.94
- LCK (Nakaseomyces glabratus [5]): -0.74
- LCK (Nakaseomyces glabratus [6]): -0.99
- LCK (Nakaseomyces glabratus [7]): -1.02
- MIC (Candida parapsilosis [8]): 0.016 µg/mL (≈ 0.0458 µM)
- LCK (Nakaseomyces glabratus [9]): -0.78
- LCK (Nakaseomyces glabratus [10]): -2.99
- LCK (Candida parapsilosis [11]): -4.15
- LCK (Candida parapsilosis [12]): -2.74
- LCK (Candida parapsilosis [13]): -0.67
- MIC (Nakaseomyces glabratus [14]): 0.19 µg/mL (≈ 0.544 µM)
- LCK (Candida parapsilosis [15]): -0.99
- LCK (Nakaseomyces glabratus [16]): -2.49
- LCK (Candida albicans [17]): -1.23
- LCK (Candida parapsilosis [18]): -2.69
- LCK (Candida albicans [19]): -0.53
- LCK (Candida parapsilosis [20]): -0.88
- LCK (Candida albicans [21]): -0.58
- LCK (Nakaseomyces glabratus [22]): -2.23
- LCK (Nakaseomyces glabratus [23]): -3.02
- LCK (Candida parapsilosis [24]): -1.68
- LCK (Nakaseomyces glabratus [25]): -0.49
- LCK (Nakaseomyces glabratus [26]): -0.43
- LCK (Candida parapsilosis [27]): -2.7
- LCK (Candida parapsilosis [28]): -1.86
- LCK (Candida parapsilosis [29]): -2.13
- LCK (Candida parapsilosis [30]): -0.91
- LCK (Candida albicans [31]): -1.84
- LCK (Nakaseomyces glabratus [32]): -1
- LCK (Nakaseomyces glabratus [33]): -2.78
- LCK (Candida parapsilosis [34]): -3.93
- MIC (Candida albicans [35]): 0.012 µg/mL (≈ 0.0344 µM)
- LCK (Candida albicans [36]): -0.54
- LCK (Candida albicans [37]): -0.56
- LCK (Candida parapsilosis [38]): -1.64
- LCK (Candida albicans [39]): -0.61
- LCK (Candida albicans [40]): -1.9
- LCK (Candida albicans [41]): -1.96
- LCK (Candida albicans [42]): -0.51
- LCK (Candida parapsilosis [43]): -2.37
- LCK (Candida parapsilosis [44]): -2.67
- MIC (Nakaseomyces glabratus [45]): 0.032 µg/mL (≈ 0.0916 µM)
- MIC (Candida albicans [46]): 0.008 µg/mL (≈ 0.0229 µM)
- LCK (Candida albicans [47]): -1.63
- LCK (Nakaseomyces glabratus [48]): -1.08
- LCK (Nakaseomyces glabratus [49]): -0.59
- LCK (Candida parapsilosis [50]): -1.03
- LCK (Candida albicans [51]): -1.89
- LCK (Candida albicans [52]): -1.77
- LCK (Nakaseomyces glabratus [53]): -1.1
- LCK (Candida albicans [54]): -1.34
- LCK (Nakaseomyces glabratus [55]): -1.17
- LCK (Nakaseomyces glabratus [56]): -1.15
- MIC (Candida parapsilosis [57]): 0.008 µg/mL (≈ 0.0229 µM)
